Activity calls are given as the source filed them. The calls are words filed in the database; no cut-off is given here.
Experiments:
[1] = biological target: Melanin-concentrating hormone receptor 1 (Mus musculus) (UniProt Q8JZL2); test: Ex vivo displacement of [125I]S36057 binding from mouse brain MCHR1 at 30 mg/kg, po after 6 hrs; format: functional, organism-based; set-up: dose 30 mg/kg
[2] = biological target: Melanin-concentrating hormone receptor 1 (Homo sapiens, UniProt Q99705); test: Displacement of [125I]MCH from MCHR1 expressed in CHO cells; format: cell-based
In short: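 Human MCH R1, CHO cell membranes (0.1 mg/mL) on SPA beads (1 mg/mL). Buffer: 25 mM HEPES, 10 mM MgCl2, 5 mM MnCl2, 0.1% BSA, pH 7.4. Incubation 2–4 h at room temperature, scintillation count. Ki by non-linear regression; mean ± range of two determinations, each in quadruplicate.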

hERG (KCNH2) [3] = biological target: T1, hERG (KCNH2) (Homo sapiens, UniProt Q12809); test: (§1) Inhibition of hERG expressed in CHO cells at 5 ug/mL by rubidium efflux assay; format: toxicity, cell-based; conditions: CHO cells that express hERG
In short: (§2)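 hERG-CHO cells plated 24 h, then loaded 3 h in HEPES-buffered saline with 5.4 mM RbCl. Compound added and equilibrated 30 min at 37 °C. Cells washed three times in Rb-free saline (5.4 mM KCl), then depolarized 5 min with 45.4 mM KCl.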

hERG (KCNH2) [4] = biological target: T1, hERG (KCNH2); test: Inhibition of hERG expressed in CHO cells at […] by rubidium efflux assay; format: toxicity, cell-based; conditions: CHO cells that express hERG
[5] = biological target: Melanin-concentrating hormone receptor 1 (Mus musculus) (UniProt Q8JZL2); test: Ex vivo displacement of [125I]S36057 binding from mouse brain MCHR1 at 30 mg/kg, po after 24 hrs; format: functional, organism-based; set-up: dose 30 mg/kg
[6] = biological target: Voltage-gated inwardly rectifying potassium channel KCNH2 (Homo sapiens, UniProt Q12809); test: as §1; format: toxicity, cell-based; conditions: cho; in short: as §2
Voltage-gated inwardly rectifying potassium channel KCNH2, sequence (Q12809 whole entry): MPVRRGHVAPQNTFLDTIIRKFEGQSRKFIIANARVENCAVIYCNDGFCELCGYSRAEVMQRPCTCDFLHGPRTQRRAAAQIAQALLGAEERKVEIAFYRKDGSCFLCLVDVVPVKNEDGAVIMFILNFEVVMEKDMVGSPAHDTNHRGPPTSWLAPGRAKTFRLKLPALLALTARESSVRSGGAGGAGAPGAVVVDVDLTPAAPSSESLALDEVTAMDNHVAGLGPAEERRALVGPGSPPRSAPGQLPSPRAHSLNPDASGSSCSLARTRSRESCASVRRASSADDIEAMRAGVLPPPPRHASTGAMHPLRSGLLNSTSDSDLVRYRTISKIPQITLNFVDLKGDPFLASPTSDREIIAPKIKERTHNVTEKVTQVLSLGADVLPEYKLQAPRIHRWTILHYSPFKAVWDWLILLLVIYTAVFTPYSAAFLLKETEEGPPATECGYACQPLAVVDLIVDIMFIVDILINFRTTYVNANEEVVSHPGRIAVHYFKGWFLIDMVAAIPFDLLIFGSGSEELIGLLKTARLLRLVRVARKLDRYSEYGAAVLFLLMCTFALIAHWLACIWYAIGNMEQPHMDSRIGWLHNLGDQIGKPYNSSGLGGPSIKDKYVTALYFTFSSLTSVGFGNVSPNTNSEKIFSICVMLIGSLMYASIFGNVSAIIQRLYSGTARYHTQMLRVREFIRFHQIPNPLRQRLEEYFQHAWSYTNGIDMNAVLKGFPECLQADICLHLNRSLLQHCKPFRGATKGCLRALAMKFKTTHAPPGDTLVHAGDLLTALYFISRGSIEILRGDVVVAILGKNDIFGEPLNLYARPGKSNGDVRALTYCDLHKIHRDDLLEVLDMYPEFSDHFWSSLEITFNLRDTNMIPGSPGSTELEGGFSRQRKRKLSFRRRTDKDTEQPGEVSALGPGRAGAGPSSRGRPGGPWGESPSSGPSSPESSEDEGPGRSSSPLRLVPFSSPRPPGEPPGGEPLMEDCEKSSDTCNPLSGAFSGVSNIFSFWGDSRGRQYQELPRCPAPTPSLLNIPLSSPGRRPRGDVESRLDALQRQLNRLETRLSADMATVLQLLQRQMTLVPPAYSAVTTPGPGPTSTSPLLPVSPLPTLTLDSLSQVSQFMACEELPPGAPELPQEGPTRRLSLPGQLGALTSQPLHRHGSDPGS

Melanin-concentrating hormone receptor 1, sequence (Q99705 whole entry): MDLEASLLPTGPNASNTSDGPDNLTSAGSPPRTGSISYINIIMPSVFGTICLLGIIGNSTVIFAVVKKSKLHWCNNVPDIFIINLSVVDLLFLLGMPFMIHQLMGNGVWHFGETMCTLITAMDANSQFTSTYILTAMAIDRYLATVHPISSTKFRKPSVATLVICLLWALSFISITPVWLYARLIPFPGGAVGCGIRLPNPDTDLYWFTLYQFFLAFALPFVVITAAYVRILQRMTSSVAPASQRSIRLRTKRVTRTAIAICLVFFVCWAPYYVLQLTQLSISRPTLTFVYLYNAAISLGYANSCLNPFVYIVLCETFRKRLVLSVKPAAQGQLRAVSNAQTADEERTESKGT
T1 sequence (Q12809 whole entry): as the sequence (Q12809 whole entry) above
Melanin-concentrating hormone receptor 1 (Mus musculus), sequence (Q8JZL2 whole entry): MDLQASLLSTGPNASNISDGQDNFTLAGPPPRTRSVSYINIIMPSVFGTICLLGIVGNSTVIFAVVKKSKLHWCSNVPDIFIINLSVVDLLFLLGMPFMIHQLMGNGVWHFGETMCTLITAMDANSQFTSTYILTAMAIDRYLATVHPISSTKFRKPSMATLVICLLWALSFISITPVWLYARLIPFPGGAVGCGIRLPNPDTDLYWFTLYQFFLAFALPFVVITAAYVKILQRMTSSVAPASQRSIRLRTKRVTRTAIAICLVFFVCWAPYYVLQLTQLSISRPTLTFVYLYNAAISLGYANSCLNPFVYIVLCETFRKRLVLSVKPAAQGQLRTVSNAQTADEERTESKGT

SMILES | Activity [1] | Ki [2] | Activity [5] | inhibition at 5 ug/mL (hERG (KCNH2) [3]) | inhibition at […] (hERG (KCNH2) [4]) | Activity [6]
CS(=O)(=O)N1CCC(CN(C(=O)Nc2cc(Cl)nc(Cl)c2)[C@@H]2CC[C@]3(c4cccc(CN5CC[C@H](O)C5)c4)CC3C2)CC1 (stereo partly specified) | 1% | 8.9 nM |  | 0% | -7% | 
CC(C)N(CCN(C(=O)Nc1ccc(F)c(Cl)c1)[C@@H]1CC[C@]2(c3cccc(C#N)c3)CC2C1)[C@H](C)CO (stereo partly specified) | 73% | 9.4 nM | 25% |  |  | Not Active
CN(C)Cc1cccc([C@]23CC[C@@H](N(CC4CCN(S(C)(=O)=O)CC4)C(=O)Nc4ccc(F)c(Cl)c4)CC2C3)c1 (stereo partly specified) | 26% | 15 nM |  | 8% | 7% | 
CC1CC[C@@H](CO)N1CCN(C(=O)Nc1ccc(F)c(Cl)c1)[C@@H]1CC[C@]2(c3cccc(C#N)c3)CC2C1 (stereo partly specified) | 31% | 11 nM | 2% | 78% |  | 
CC(C)N(CCN(C(=O)Nc1cc(Cl)nc(Cl)c1)[C@@H]1CC[C@]2(c3cccc(C#N)c3)CC2C1)C(C)C (stereo in doubt; 13) | 99% |  | 58% |  |  | 
O=C(Nc1ccc(F)c(Cl)c1)N(CCN1CCCC1)C1CC=C(c2cccnc2)CC1 (stereo unspecified) | 16% | 30 nM |  |  |  | 
NCc1cnc(C2=CCC(N(CCN3CCCC3)C(=O)Nc3ccc(F)c(Cl)c3)CC2)s1 (stereo unspecified) | 37% | 17 nM |  | 14% |  | 
CS(=O)(=O)N1CCC(CN(C(=O)Nc2ccc(F)c(Cl)c2)[C@@H]2CC[C@]3(c4cccc(CN)c4)CC3C2)CC1 (stereo partly specified) | 0% | 9.9 nM |  | 14% | 8% | 
CC(C)N(CCF)CCN(C(=O)Nc1ccc(F)c(Cl)c1)[C@@H]1CC[C@]2(c3cccc(C#N)c3)CC2C1 (stereo partly specified) | 81% | 12 nM | 66% | 50% |  | 
CC(=O)c1ccc(C2=CCC(N(CCN3CCCC3)C(=O)Nc3ccc(F)c(Cl)c3)CC2)s1 (stereo unspecified) | 59% | 31 nM | 3% | 43% |  | 
N#Cc1cccc([C@]23CC[C@@H](N(CCN4CC[C@@H](O)C4)C(=O)Nc4ccc(F)c(Cl)c4)CC2C3)c1 (stereo partly specified) | 49% |  | inactive | 80% |  | 
CC(C)N(CCF)CCN(C(=O)Nc1cc(Cl)nc(Cl)c1)[C@@H]1CC[C@]2(c3cccc(C#N)c3)CC2C1 (stereo partly specified) | 99% | 10 nM | 97% | 50% |  | 
CS(=O)(=O)N1CCC(CN(C(=O)Nc2ccc(F)c(C(F)(F)F)c2)[C@@H]2CC[C@]3(c4cccc(C#N)c4)CC3C2)CC1 (stereo partly specified) |  | 26 nM |  | -1% | -1% | 
N#Cc1cccc([C@]23CC[C@@H](N(CCN4CCC[C@H]4CO)C(=O)Nc4ccc(F)c(Cl)c4)CC2C3)c1 (stereo partly specified) | 78% |  | inactive | 75% |  | 
CC(C)N(CCN(C(=O)Nc1ccc(F)c(Cl)c1)[C@@H]1CC[C@]2(c3cccc(CNS(C)(=O)=O)c3)CC2C1)C(C)C (stereo partly specified) |  | 18 nM |  | 46% | 17% | 
CC(C)N(CCN(C(=O)Nc1ccc(F)c(Cl)c1)[C@@H]1CC[C@]2(c3cccc(CN(C)C)c3)CC2C1)C(C)C (stereo partly specified) |  | 13 nM |  | 5% | -1% | 
NCc1ncc(C2=CCC(N(CCN3CCCC3)C(=O)Nc3ccc(F)c(Cl)c3)CC2)s1 (stereo unspecified) | 88% | 13 nM | 75% | 10% |  | 

Now from value to molecule, other results behind:

Activity [1] | Ki [2] | Activity [5] | SMILES | inhibition at 5 ug/mL (hERG (KCNH2) [3]) | inhibition at […] (hERG (KCNH2) [4]) | Activity [6]
0% | 2.4 nM |  | CS(=O)(=O)N1CCC(CN(C(=O)Nc2cc(Cl)nc(Cl)c2)[C@@H]2CC[C@]3(c4cccc(CN)c4)CC3C2)CC1 (stereo partly specified) | 3% | -1% | 
84% | 4.2 nM | 97% | N#Cc1ccc(C2=CCC(N(CCN3CCCC3)C(=O)Nc3ccc(F)c(Cl)c3)CC2)s1 (stereo unspecified) | 74% |  | 
83% | 5 nM | inactive | CC(C)N(CCN(C(=O)Nc1ccc(F)c(Cl)c1)[C@@H]1CC[C@]2(c3cccc(C#N)c3)CC2C1)C(C)C (stereo partly specified) | 78% | 44% | 
75% | 5.2 nM | 35% | CC(C)N(CCN(C(=O)Nc1ccc(F)c(Cl)c1)[C@@H]1CC[C@]2(c3cccc(C#N)c3)CC2C1)[C@@H](C)CO (stereo partly specified) | 82% |  | 
73% | 8.7 nM | 38% | CC(C)N(CCO)CCN(C(=O)Nc1ccc(F)c(Cl)c1)[C@@H]1CC[C@]2(c3cccc(C#N)c3)CC2C1 (stereo partly specified) | 88% |  | 
99% | 1.6 nM | inactive | CC(C)N(CCO)CCN(C(=O)Nc1cc(Cl)nc(Cl)c1)[C@@H]1CC[C@]2(c3cccc(C#N)c3)CC2C1 (stereo partly specified) |  |  | Not Active
77% | 8.2 nM | 57% | NCc1ccc(C2=CCC(N(CCN3CCCC3)C(=O)Nc3ccc(F)c(Cl)c3)CC2)s1 (stereo unspecified) | 26% |  | 
62% | 4.1 nM | inactive | CO/N=C/c1cccc([C@]23CC[C@@H](N(CCN(C(C)C)C(C)C)C(=O)Nc4ccc(F)c(Cl)c4)CC2C3)c1 (stereo partly specified) | 76% |  | 
89% | 4.4 nM | 32% | N#Cc1cccc([C@]23CC[C@@H](N(CCNCCF)C(=O)Nc4cc(Cl)nc(Cl)c4)CC2C3)c1 (stereo partly specified) | 84% |  | 
93% | 1.9 nM | 70% | CC(C)NCCN(C(=O)Nc1cc(Cl)nc(Cl)c1)[C@@H]1CC[C@]2(c3cccc(C#N)c3)CC2C1 (stereo partly specified) |  |  | Not Active
99% | 1.6 nM | 81% | CC(C)N(CCN(C(=O)Nc1cc(Cl)nc(Cl)c1)[C@@H]1CC[C@]2(c3cccc(C#N)c3)CC2C1)[C@@H](C)CO (stereo partly specified) | 60% |  | 
0% | 3.3 nM |  | CN(C)Cc1cccc([C@]23CC[C@@H](N(CC4CCN(S(C)(=O)=O)CC4)C(=O)Nc4cc(Cl)nc(Cl)c4)CC2C3)c1 (stereo partly specified) | 7% | 8% | 
82% | 1.2 nM | 41% | CC1CC[C@@H](CO)N1CCN(C(=O)Nc1cc(Cl)nc(Cl)c1)[C@@H]1CC[C@]2(c3cccc(C#N)c3)CC2C1 (stereo partly specified) | 60% |  | 
